Values belong to the compound of their own block, whether it stands above or below them. Activity calls are given as the source filed them. The calls are words filed in the database; no cut-off is given here.
How the values were obtained:
[1] = biological target: T1, Oxidation resistance protein 1 (Homo sapiens) (UniProt Q8N573); assay: Induction of OXR1 degradation in ionizing radiation induced human WI38 senescent cells at 5 uM after 24 hrs by Western blot analysis
T1 sequence (whole entry): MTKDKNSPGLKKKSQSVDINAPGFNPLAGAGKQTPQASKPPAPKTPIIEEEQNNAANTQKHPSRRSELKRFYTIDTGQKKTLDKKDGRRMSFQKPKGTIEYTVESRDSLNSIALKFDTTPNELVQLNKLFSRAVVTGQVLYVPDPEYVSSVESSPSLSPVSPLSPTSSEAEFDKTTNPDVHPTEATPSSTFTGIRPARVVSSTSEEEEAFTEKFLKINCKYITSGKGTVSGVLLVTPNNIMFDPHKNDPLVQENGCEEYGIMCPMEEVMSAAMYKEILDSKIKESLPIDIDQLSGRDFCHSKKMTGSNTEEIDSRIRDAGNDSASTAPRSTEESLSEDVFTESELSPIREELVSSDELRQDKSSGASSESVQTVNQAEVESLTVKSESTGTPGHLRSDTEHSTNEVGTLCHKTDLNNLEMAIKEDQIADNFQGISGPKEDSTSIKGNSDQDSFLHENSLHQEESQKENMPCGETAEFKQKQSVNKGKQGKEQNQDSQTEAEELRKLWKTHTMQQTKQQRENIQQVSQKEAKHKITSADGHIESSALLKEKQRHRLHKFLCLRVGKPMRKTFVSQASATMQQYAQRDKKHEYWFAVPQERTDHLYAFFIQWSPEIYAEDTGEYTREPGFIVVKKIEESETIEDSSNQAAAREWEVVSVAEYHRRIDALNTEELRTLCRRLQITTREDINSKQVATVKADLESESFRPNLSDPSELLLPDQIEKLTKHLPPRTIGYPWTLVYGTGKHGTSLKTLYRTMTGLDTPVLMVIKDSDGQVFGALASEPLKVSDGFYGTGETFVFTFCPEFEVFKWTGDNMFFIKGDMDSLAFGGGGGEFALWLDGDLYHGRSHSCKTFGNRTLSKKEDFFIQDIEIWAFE
Summary of the method: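 Cells were lysed in RIPA buffer with EDTA/EGTA and proteins were transferred to PVDF. Membranes were blocked in 5% nonfat milk/TBST and probed overnight at 4 °C for OXR1 and β-actin. Bands were quantified; mean ± SEM, n = 3.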

[2] = Toxicity in po dosed mouse; format: organism-based; conditions: in vivo
[3] = tested on: WI-38; assay: Senolytic activity against non-senescent human WI38 cells assessed as reduction in cell viability by propidium iodide staining based flow cytometry
Summary of the method: (§1)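 WI-38 fibroblasts were grown in DMEM/10% FBS with penicillin/streptomycin at 37 °C, 5% CO2. Low-passage cells (<25 passages) served as non-senescent controls.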

[4] = tested on: WI-38; assay: Senolytic activity against ionizing radiation induced human WI38 senescent cells assessed as reduction in cell viability by propidium iodide staining based flow cytometry; format: functional; summary of the method: as §1
[5] = Selectivity index, ratio of EC50 for non-senescent human WI38 cells to EC50 for ionizing radiation induced human WI38 senescent cells; format: functional, WI-38
Summary of the method: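 Human WI-38 fibroblasts were grown in DMEM with 10% FBS and penicillin/streptomycin at 37 °C in 5% CO2. Low-passage cells (<25 passages) served as non-senescent controls. Viability was read by flow cytometry.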

[6] = tested on: WI-38; assay: Induction of ROS production in ionizing radiation induced human WI38 senescent cells up to 64 uM after […] by DHR123 dye based flow cytometry; format: functional, cell-based
[7] = tested on: WI-38; assay: Induction of apoptosis in ionizing radiation induced human WI38 senescent cells assessed as live cells at 10 uM after 48 hrs by Annexin V-FITC/propidium iodide staining based flow cytometry (reference value: 87%); format: functional
[8] = tested on: WI-38; assay: Induction of apoptosis in ionizing radiation induced human WI38 senescent cells assessed as early apoptotic cells at 10 uM after 48 hrs by Annexin V-FITC/propidium iodide staining based flow cytometry (reference value: […]); format: functional
[9] = tested on: WI-38; assay: Induction of apoptosis in ionizing radiation induced human WI38 senescent cells assessed as late apoptotic cells at 10 uM after 48 hrs by Annexin V-FITC/propidium iodide staining based flow cytometry (reference value: […]); format: functional
[10] = tested on: WI-38; assay: Induction of apoptosis in ionizing radiation induced human WI38 senescent cells assessed as necrotic cells at 10 uM after 48 hrs by Annexin V-FITC/propidium iodide staining based flow cytometry (reference value: […]); format: functional

SMILES: COc1cc(/C=C/C(=O)N2CCC=CC2=O)cc(OC)c1OC [PIPLARTINE]
MTD [2]: > 1000 mg/kg
EC50 [3]: 20.3 µM
EC50 [4]: 8 µM
Ratio EC50 [5]: 2.5
Activity [1]: Active
Activity [6]: Active

SMILES: CC(C)[C@H](NC(=O)c1ccc2ccccc2n1)C(=O)N[C@@H](CC(=O)O)C(=O)COc1c(F)cccc1F
Activity [7]: 80.9%
Activity [8]: 7.7%
Activity [9]: 8%
Activity [10]: 3.4%

SMILES: C=C1CCN(C(=O)/C=C/c2cc(OC)c(OC)c(OC)c2)C1=O
Activity [1]: Active

The remaining lines, values ahead:

Activity [1]: Active
SMILES: C=C1CCCCN(C(=O)/C=C/c2cc(OC)c(OC)c(OC)c2)C1=O

Activity [1]: Active
SMILES: C=C1CCCN(C(=O)/C=C/c2cc(OC)c(OC)c(OC)c2)C1=O
